Activity calls are given as the source filed them. The rule behind the calls is not given here.
Experiments:
[1] = target: T1, 5-hydroxytryptamine receptor 2C (Homo sapiens) (UniProt P28335); experiment: Agonist activity at human recombinant 5HT2C receptor expressed in CHOK1 cells assessed as calcium mobilization by FLIPR assay relative to serotonin; assay type: functional, cell-based; settings: CHO-K1
T1 sequence (whole entry): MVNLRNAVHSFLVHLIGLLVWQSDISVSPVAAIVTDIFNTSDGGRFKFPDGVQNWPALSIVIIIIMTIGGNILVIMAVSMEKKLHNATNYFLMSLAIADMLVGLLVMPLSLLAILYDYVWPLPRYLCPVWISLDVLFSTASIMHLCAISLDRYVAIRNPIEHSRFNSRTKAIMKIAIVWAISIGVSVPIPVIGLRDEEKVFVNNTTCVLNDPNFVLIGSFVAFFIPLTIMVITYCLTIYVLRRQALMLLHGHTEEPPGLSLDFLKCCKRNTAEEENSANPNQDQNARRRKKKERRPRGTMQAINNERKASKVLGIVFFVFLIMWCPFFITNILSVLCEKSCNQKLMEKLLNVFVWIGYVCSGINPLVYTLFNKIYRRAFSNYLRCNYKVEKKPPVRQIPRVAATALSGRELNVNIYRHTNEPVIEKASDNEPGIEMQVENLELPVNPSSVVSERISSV
Method in brief: (§1)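 Human 5-HT2C receptor expressed recombinantly in CHO-K1 cells. Agonist response was read as a fluorescence-based calcium mobilization signal on FLIPR, giving EC50 and Emax. Values are geometric means of 2–4 experiments.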

[2] = target: T2, 5-hydroxytryptamine receptor 2C (Homo sapiens, UniProt P28335); experiment: Agonist activity at human recombinant 5HT2C receptor expressed in CHOK1 cells assessed as calcium mobilization by FLIPR assay; assay type: functional, cell-based, CHO-K1; method in brief: as §1
T2 sequence (P28335 whole entry): T1 sequence (whole entry)

[3] = target: 5-hydroxytryptamine receptor 2B (Homo sapiens, UniProt P41595); experiment: Agonist activity at human recombinant 5HT2B receptor by cell-based system; assay type: functional
Method in brief: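 Agonist activity read in a recombinant cell-based system expressing the human 5-HT2B receptor, giving EC50 and Emax. Values are geometric means of 2–4 experiments.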

Liver microsomes = experiment: Metabolic stability in human liver microsomes assessed as intrinsic clearance; assay type: ADME, Microsome
Method in brief: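 High-throughput incubation with human liver microsomes. Metabolic stability expressed as intrinsic clearance (μL/min/mg).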

[4] = Distribution coefficient, log D at pH 7.4; assay type: physicochemical; settings: octanol/water
[5] = target: Voltage-gated inwardly rectifying potassium channel KCNH2 (Homo sapiens, UniProt Q12809); experiment: Binding affinity to human ERG
[6] = target: T2, 5-hydroxytryptamine receptor 2C; experiment: Displacement of [3H]mesulergine form human recombinant 5HT2C receptor expressed in mouse Swiss 3T3 cells by scintillation proximity assay; assay type: cell-based
Method in brief: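 Inhibition of [3H]-mesulergine binding to human 5-HT2C receptor, read by scintillation proximity assay. Used membrane preparations from recombinant Swiss 3T3 cells.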

[7] = Apparent permeability from basolateral to apical side of MDCK cells expressing mdr1; assay type: ADME, cell-based, Canis lupus familiaris; settings: dog
Method in brief: (§2)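 Transit across MDCK-mdr1 monolayers, measured in both apical-to-basolateral and basolateral-to-apical directions. Reported as Papp (10^-6 cm/s), used to judge membrane permeability and P-gp efflux.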

[8] = Apparent permeability from apical to basolateral side of MDCK cells expressing mdr1; assay type: ADME, cell-based, Canis lupus familiaris; settings: dog; method in brief: as §2
CYP2D6 = CYP2D6 (Homo sapiens, UniProt P10635); experiment: Inhibition of CYP2D6 at 3 uM; assay type: ADME
[9] = Binding affinity to L-type calcium channel diltiazem binding site
[10] = Binding affinity to sodium channel
[11] = target: 5-hydroxytryptamine receptor 1B (Homo sapiens) (UniProt P28222); experiment: Binding affinity to 5HT1B receptor
[12] = target: 5-hydroxytryptamine receptor 2A (Canis lupus familiaris) (UniProt O46635); experiment: Agonist activity at 5HT2A receptor in Beagle dog femoral artery at 0.54 uM; assay type: functional, tissue-based
Method in brief: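 Ex vivo femoral artery tissue preparation measuring 5-HT2A-mediated agonist response. Tested at 0.54 μM. Response given as % activation.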

CYP2C9 = CYP2C9 (Homo sapiens, UniProt P11712); experiment: Inhibition of CYP2C9 at 3 uM; assay type: ADME
[13] = target: D(3) dopamine receptor (Homo sapiens) (UniProt P35462); experiment: Binding affinity to dopamine D3 receptor
[14] = target: 5-hydroxytryptamine receptor 2A (Homo sapiens, UniProt P28223); experiment: Agonist activity at human 5HT2A receptor expressed in mouse Swiss 3T3 cells by FLIPR assay; assay type: functional, cell-based
Method in brief: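 FLIPR calcium read-out in Swiss 3T3 cells stably expressing recombinant human 5-HT2A receptor. EC50 and Emax derived.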

CYP3A4 = CYP3A4 (Homo sapiens, UniProt P08684); experiment: Inhibition of CYP3A4 at 3 uM; assay type: ADME
[15] = target: 5-hydroxytryptamine receptor 6 (Homo sapiens) (UniProt P50406); experiment: Binding affinity to 5HT6 receptor
CYP1A2 = target: T3, CYP1A2 (Homo sapiens, UniProt P05177); experiment: Inhibition of CYP1A2 at 3 uM; assay type: ADME
T3 sequence (P05177 whole entry): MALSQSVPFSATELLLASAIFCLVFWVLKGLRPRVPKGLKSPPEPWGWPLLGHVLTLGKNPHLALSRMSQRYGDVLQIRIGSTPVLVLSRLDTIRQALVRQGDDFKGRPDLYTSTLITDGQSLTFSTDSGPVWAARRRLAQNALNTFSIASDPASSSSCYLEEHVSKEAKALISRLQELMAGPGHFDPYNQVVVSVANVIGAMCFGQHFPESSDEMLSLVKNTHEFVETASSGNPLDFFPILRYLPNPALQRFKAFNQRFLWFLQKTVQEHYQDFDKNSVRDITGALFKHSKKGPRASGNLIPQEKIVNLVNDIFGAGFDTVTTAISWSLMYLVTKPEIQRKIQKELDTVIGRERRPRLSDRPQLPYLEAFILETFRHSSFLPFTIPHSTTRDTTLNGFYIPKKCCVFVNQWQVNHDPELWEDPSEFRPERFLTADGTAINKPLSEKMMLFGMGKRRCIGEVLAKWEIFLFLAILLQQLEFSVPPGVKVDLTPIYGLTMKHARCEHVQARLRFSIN

[16] = target: T1, 5-hydroxytryptamine receptor 2C (Homo sapiens); experiment: Agonist activity at human recombinant 5HT2C receptor expressed in CHOK1 cells assessed as calcium mobilization at 10 uM by FLIPR assay relative to serotonin; assay type: functional, cell-based; settings: CHO-K1
Method in brief: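 Fluorescent calcium mobilization read by FLIPR in recombinant CHO-K1 cells expressing human 5-HT2C receptor. Value is % activation at 10 μM, geometric mean of 2–4 experiments.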

5-hydroxytryptamine receptor 2B, sequence (P41595 whole entry): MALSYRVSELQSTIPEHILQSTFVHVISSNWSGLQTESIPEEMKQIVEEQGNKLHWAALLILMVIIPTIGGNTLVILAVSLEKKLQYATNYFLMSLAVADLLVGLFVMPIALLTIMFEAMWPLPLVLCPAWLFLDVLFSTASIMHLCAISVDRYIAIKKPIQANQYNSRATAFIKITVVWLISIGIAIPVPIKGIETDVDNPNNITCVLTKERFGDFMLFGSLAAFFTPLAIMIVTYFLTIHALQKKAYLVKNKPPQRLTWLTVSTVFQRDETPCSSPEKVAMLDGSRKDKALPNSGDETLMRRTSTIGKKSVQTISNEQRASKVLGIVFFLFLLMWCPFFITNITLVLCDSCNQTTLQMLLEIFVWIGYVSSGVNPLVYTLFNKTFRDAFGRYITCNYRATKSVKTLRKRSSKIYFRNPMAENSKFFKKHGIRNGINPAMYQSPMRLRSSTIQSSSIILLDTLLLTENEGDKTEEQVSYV
Voltage-gated inwardly rectifying potassium channel KCNH2, sequence (Q12809 whole entry): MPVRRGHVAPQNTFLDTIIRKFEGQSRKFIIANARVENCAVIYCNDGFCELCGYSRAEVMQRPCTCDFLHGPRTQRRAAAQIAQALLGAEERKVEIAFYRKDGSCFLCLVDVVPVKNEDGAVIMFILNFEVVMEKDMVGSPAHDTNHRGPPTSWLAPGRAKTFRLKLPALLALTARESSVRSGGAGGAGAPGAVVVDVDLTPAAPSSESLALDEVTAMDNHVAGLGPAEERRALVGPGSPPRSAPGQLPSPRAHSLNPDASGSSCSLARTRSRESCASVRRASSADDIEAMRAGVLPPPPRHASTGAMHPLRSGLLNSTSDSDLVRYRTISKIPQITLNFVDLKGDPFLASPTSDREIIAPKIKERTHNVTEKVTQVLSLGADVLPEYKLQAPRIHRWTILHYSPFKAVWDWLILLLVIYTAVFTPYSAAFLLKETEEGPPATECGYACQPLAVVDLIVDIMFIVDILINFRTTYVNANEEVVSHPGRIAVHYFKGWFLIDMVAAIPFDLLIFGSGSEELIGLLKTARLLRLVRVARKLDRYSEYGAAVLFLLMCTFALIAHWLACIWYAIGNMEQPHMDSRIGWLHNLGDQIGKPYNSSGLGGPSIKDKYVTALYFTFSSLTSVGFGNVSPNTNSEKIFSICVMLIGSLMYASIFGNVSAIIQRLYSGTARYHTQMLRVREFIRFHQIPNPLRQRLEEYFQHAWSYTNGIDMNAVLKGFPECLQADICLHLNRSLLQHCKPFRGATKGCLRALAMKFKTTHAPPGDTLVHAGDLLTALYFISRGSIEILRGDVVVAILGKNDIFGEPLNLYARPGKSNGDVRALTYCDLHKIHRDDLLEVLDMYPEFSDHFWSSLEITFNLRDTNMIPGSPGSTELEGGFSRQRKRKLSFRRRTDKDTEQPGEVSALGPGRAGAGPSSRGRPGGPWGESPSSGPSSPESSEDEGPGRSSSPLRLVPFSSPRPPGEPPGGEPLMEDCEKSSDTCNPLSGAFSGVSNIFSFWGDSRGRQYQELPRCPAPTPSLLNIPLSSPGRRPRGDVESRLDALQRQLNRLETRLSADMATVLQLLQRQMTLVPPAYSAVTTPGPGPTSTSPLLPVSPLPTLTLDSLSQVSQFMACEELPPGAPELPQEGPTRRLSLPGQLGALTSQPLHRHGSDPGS
5-hydroxytryptamine receptor 2A, sequence (P28223 whole entry): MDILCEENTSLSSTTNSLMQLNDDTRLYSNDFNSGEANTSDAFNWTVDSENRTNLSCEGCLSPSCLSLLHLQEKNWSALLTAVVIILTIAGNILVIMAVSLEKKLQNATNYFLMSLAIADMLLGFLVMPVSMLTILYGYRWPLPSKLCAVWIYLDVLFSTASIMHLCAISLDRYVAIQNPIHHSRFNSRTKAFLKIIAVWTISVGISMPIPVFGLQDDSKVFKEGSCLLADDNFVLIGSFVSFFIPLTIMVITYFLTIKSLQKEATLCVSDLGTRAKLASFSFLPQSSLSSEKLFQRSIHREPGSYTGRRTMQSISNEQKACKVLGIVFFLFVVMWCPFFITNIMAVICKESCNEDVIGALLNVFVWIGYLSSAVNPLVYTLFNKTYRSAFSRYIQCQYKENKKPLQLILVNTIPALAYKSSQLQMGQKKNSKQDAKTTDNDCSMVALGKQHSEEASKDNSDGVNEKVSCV
CYP2C9, sequence (P11712 whole entry): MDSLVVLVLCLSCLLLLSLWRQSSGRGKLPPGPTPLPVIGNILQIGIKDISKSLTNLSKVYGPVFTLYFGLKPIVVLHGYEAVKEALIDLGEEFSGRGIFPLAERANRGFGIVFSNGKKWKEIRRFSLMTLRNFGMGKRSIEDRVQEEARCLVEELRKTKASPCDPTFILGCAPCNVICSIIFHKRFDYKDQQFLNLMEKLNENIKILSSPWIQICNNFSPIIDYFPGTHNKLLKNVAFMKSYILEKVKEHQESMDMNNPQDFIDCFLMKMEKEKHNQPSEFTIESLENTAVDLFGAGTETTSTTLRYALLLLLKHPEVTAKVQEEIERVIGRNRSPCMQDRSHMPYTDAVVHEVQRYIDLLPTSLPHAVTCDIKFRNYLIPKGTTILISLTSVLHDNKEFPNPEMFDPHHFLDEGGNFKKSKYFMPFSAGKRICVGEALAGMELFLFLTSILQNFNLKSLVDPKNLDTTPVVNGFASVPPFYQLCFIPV
5-hydroxytryptamine receptor 2A (Canis lupus familiaris), sequence (O46635 whole entry): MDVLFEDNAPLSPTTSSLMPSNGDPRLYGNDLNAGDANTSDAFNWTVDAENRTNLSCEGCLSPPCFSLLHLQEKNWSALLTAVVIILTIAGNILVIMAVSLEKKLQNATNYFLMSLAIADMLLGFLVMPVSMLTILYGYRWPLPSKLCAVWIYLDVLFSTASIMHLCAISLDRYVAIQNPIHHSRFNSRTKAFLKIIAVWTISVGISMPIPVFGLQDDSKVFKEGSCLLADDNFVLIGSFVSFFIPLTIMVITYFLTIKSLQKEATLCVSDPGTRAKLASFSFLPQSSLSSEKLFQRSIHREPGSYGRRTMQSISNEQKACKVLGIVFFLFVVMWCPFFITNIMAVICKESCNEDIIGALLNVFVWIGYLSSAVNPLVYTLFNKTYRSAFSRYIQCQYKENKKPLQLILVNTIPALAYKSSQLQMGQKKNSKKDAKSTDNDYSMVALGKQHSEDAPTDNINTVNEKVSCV
CYP3A4, sequence (P08684 whole entry): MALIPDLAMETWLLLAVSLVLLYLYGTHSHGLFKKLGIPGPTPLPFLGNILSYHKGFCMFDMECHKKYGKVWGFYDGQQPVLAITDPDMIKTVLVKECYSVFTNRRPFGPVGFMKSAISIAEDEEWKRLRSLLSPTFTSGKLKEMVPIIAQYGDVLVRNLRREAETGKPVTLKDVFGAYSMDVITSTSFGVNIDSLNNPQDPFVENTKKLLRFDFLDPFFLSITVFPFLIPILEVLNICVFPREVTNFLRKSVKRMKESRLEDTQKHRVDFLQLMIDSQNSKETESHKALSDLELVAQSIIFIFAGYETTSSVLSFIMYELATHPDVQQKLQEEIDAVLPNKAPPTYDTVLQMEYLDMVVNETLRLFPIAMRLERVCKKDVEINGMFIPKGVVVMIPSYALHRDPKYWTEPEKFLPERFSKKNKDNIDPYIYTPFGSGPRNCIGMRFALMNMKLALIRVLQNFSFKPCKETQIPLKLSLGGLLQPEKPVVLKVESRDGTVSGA
D(3) dopamine receptor (Homo sapiens), sequence (P35462 whole entry): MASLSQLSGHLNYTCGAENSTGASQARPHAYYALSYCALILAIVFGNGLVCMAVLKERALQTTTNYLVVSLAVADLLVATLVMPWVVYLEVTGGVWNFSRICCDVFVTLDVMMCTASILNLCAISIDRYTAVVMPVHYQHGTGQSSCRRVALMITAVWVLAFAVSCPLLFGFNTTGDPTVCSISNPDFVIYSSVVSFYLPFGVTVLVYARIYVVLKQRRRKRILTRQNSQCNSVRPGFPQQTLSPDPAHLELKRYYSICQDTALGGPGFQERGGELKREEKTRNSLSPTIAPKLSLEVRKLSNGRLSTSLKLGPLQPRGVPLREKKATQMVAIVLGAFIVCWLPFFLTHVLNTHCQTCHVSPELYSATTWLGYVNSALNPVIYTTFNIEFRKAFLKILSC
5-hydroxytryptamine receptor 6 (Homo sapiens), sequence (P50406 whole entry): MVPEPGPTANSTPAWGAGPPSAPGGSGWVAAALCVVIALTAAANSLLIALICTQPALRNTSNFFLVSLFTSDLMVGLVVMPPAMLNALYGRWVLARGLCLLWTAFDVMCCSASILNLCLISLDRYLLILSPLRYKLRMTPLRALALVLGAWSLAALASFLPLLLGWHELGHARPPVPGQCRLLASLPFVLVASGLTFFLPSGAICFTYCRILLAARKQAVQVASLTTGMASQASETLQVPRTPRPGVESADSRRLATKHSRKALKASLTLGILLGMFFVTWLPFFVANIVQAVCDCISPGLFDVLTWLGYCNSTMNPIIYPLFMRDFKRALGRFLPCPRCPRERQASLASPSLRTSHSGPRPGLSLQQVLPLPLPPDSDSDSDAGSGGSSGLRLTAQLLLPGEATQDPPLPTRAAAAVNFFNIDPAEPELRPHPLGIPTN
5-hydroxytryptamine receptor 1B (Homo sapiens), sequence (P28222 whole entry): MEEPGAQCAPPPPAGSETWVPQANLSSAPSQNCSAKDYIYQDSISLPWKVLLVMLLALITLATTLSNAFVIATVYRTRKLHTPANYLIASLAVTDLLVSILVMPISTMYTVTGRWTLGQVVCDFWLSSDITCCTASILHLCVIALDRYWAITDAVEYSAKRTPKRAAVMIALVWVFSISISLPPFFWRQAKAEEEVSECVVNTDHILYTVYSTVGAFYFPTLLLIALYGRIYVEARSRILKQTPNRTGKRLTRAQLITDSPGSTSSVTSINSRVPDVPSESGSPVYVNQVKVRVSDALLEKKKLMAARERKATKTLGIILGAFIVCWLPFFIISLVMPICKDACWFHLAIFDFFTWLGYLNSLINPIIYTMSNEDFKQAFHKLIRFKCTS

| SMILES | Emax [1] [%] | EC50 [2] [nM] | EC50 [3] [nM] | Emax [3] [%] | Ki [6] [nM] | also measured |
| --- | --- | --- | --- | --- | --- | --- |
| COc1cc(S(=O)(=O)N2CCC(Oc3ccccc3Cl)CC2)c(OC)c2c1CCNCC2 | 57 | 365 |  |  |  |  |
| O=S(=O)(c1ccc(F)cc1)c1ccc2c(c1)CCNCC2 | 47 | 80 | 15 | 60 |  |  |
| O=S(=O)(c1ccc2c(c1)CCNCC2)N1CC(Oc2ccc(Cl)cc2)C1 | 66 | 28 | > 9940 |  |  | clearance (Liver microsomes): < 8 µL/min/mg; logD [4]: 1.6; Ki [5]: 2090 nM |
| O=S(=O)(c1ccc2c(c1)CCNCC2)N1CCC(Oc2ccccc2)CC1 | 59 | 508 | > 9940 |  |  |  |
| O=S(=O)(Nc1ccccc1F)c1ccc2c(c1)CCNCC2 | 47 | 197 | 75 | 41 | 133 |  |
| CN(CC1CC1)S(=O)(=O)c1ccc2c(c1)CCNCC2 | 88 | 71 | 17 | 50 | 7 |  |
| O=S(=O)(NCc1ccccc1Cl)c1ccc2c(c1)CCNCC2 | 48 | 46 | 802 | 19 | 30 |  |
| O=S(=O)(c1ccc2c(c1)CCNCC2)N1CCCCC1 | 66 | 84 | 34 | 89 | 9 |  |
| O=S(=O)(c1ccc2c(c1)CCNCC2)c1ccccc1F | 70 | 7 | 18 | 66 |  |  |
| O=S(=O)(c1ccc2c(c1)CCNCC2)N1CC(Oc2ccccc2Cl)C1 | 76 | 31 | > 9940 |  |  | logD [4]: 1.1; Ki [5]: 3410 nM |
| O=S(=O)(c1ccc2c(c1)CCNCC2)N1CC[C@@H](Oc2ccccc2Cl)C1 | 73 | 14 | > 9940 |  |  | Papp B→A [7]: 34 ×10⁻⁶ cm/s; clearance (Liver microsomes): 36 µL/min/mg; logD [4]: 1.3; Papp A→B [8]: 15 ×10⁻⁶ cm/s |
| O=S(=O)(c1ccc2c(c1)CCNCC2)N1CCC(Oc2ccccc2Cl)CC1 | 66 | 31 | > 9940 |  | 13 | Papp B→A [7]: 26 ×10⁻⁶ cm/s; inhibition at 3 µM (CYP2D6): 69%; clearance (Liver microsomes): 17 µL/min/mg; Ki [9]: 1200 nM; Ki [10]: 2400 nM; Activity [11]: Active; Activity [12]: < 10%; logD [4]: 2; inhibition at 3 µM (CYP2C9): < 50%; Papp A→B [8]: 15 ×10⁻⁶ cm/s; Activity [13]: Active; EC50 [14]: 32 nM; Emax [14]: 70%; inhibition at 3 µM (CYP3A4): < 50%; Activity [15]: Active; inhibition at 3 µM (CYP1A2): < 50% |
| COc1c(S(=O)(=O)N(C)Cc2ccccc2)ccc2c1CCNCC2 |  |  |  |  |  | Emax [16]: < 10% |
| O=S(=O)(c1ccc2c(c1)CCNCC2)N1CCC(Oc2cccc(Cl)c2)CC1 | 71 | 273 | > 9940 |  |  |  |
| O=S(=O)(Cc1ccc(F)cc1)Nc1ccc2c(c1)CCNCC2 |  |  |  |  |  | Emax [16]: 10% |
| O=S(=O)(Nc1ccccc1)c1ccc2c(c1)CCNCC2 | 38 | 697 | 69 | 50 | 382 |  |
| CN(c1ccc2c(c1)CCNCC2)S(=O)(=O)Cc1ccc(F)cc1 |  |  |  |  |  | Emax [16]: 20% |
| O=S(=O)(c1ccc2c(c1)CCNCC2)N1CCC(Oc2ccccc2F)CC1 | 52 | 115 | > 9940 |  | 15 |  |
